In the library only some 2.3% were active in any assay of this set; here they are far more common.
TRPC4 potent: allosterically enhances the mouse TRPC4 cation channel. HEK293 TRPC4beta/mu-opioid, DAMGO EC20, Fluo-4 Ca2+ flux; active compounds read high. B-score at 10 µM. actives 0.42% (n = 310,000). AID 2227;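 active = B-score of calcium response area above 5 SD of library B-scores, with initial fluorescence ratio within 5 SD of library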;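 note: B-score of integrated fluorescence ratio over time as area under calcium response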
Target sequence (Q9QUQ5 whole entry, looked up): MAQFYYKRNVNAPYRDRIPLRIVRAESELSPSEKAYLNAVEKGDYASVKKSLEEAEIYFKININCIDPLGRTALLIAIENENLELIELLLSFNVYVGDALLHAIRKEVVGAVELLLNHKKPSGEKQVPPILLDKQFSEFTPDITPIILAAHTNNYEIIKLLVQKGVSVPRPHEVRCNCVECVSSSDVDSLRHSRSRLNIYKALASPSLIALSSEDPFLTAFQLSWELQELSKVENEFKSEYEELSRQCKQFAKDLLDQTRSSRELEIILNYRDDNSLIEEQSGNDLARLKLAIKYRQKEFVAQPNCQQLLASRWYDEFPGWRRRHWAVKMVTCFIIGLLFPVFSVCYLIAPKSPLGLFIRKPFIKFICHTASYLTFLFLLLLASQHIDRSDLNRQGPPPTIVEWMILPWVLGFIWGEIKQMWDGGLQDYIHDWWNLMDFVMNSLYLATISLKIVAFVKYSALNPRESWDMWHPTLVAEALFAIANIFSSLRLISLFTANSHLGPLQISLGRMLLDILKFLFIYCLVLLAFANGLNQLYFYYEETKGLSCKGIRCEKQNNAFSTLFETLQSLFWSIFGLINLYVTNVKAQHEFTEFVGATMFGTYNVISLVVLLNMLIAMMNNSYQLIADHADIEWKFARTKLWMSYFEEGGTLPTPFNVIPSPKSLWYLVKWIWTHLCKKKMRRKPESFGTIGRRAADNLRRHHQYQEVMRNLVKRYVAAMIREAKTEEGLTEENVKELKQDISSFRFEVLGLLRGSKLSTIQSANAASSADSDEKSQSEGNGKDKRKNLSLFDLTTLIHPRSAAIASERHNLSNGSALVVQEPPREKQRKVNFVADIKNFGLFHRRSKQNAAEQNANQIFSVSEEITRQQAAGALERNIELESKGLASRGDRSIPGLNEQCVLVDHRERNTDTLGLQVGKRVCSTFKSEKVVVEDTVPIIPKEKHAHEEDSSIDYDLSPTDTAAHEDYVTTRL
TRPC6 inhibitor: blocks the mouse TRPC6 cation channel; HEK293-TRPC6, membrane potential dye, ACh-evoked depolarization; active compounds read low; B-score at 10 µM; actives 1.1% (n = 310,000); AID 2553;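 active = B-score under library mean minus 3 SD, initial fluorescence not abnormally high, positive integrated signal ratio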;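 note: B-score derived from integrated fluorescence ratio over the kinetic read; more negative B-score means stronger inhibition of depolarization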
TRPC6 activator: mouse TRPC6 channel activation. Q61143. HEK293-TRPC6 membrane potential dye fluorescence; active compounds read high. B-score at 10 µM. actives 0.13% (n = 310,000). AID 2550;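 active = B-score of the integrated fluorescence ratio above library mean plus 3 SD, and starting fluorescence ratio within library mean plus 5 SD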;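 note: higher score means more depolarization so channel activation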
TRPC4 block: blocks the mouse TRPC4 cation channel | HEK293 TRPC4beta/mu-opioid, DAMGO-evoked Fluo4 calcium flux; active compounds read low | B-score at 10 µM | actives 0.39% (n = 300,000);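 active = B-score over 3 SD under the library average, no early fluorescence shift, positive overall ratio signal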
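Assay system – HEK293 line stably carrying TRPC4beta and mu-opioid receptor · Doses – single dose · Detection – Fluo4 calcium-dye fluorescence, kinetic read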
TRPC4 act: opens the mouse TRPC4 cation channel | actives 0.49% (n = 310,000) | B-score at 10 µM | HEK293 TRPC4beta/mu-opioid, Fluo4 calcium fluorescence; active compounds read high;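 active = B-score above 5 SD of library B-scores, and initial fluorescence ratio not above library mean plus 5 SD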;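 note: positive B-score marks a calcium rise read as TRPC4 activation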
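Assay system: HEK293 stable line with TRPC4beta plus mu-opioid receptor; schedule: 45 min room-temperature Fluo4 loading, 110 s read; technique: kinetic Fluo4 calcium fluorescence; evaluation: integrated baseline-normalised fluorescence ratio, converted to per-well B score; controls: buffer (low) and maximal DAMGO (high)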
TRPC4 spec 2: second check of whether TRPC6 inhibitors also affect mouse TRPC4; shares compounds with TRPC6 inhibitor; HEK293 TRPC4/MOR, membrane potential dye fluorescence; channel activated by saturating DAMGO dose; inhibition, % at 10 µM; actives 42% (n = 920); AID 2776;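 active = compounds whose fluorescence signal differed from control wells by over 3 SD, either direction, in both duplicate plates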
TRPC4 spec: mouse TRPC4 off-target activity of TRPC6 inhibitors | shares compounds with TRPC6 inhibitor | HEK293 TRPC4/mu-opioid, membrane potential fluorescence | activity change, negative = inhibition, % at 10 µM | actives 61% (n = 920) | AID 2777;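 active = rise or fall in signal beyond 3 SD of buffer-only wells in both replicate plates, either sign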;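 note: integrated kinetic ratio of fluorescence range over baseline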
HEK293 MPD ctr 2-1: second counter-screen for TRPC6 inhibitors: parental HEK293 cells | shares compounds with TRPC6 inhibitor | parental HEK293 membrane potential dye fluorescence; maximal acetylcholine challenge after compound addition | signal change vs control, % at 10 µM | actives 31% (n = 920);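 active = membrane potential signal moving either way by over 3 SD of the maximum-effect control, in both duplicate plates, meaning non-specific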
HEK293 MPD ctr-1: parental HEK293 nonspecific activity of TRPC6 inhibitors. parental HEK293 membrane potential dye fluorescence. actives 60% (n = 920). membrane potential signal change, % at 10 µM. shares compounds with TRPC6 inhibitor;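 active = membrane potential signal shifting up or down by more than 3 SD of buffer-only wells, on both duplicate plates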
HEK293 MPD ctr-2: checks TRPC6 modulator effects in parental HEK293 cells. shares compounds with TRPC6 inhibitor. membrane potential dye fluorescence. membrane potential signal change, % at 10 µM. actives 51% (n = 2,400). AID 488924;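 active = membrane potential signal moves up or down beyond 5 SD from buffer-only wells, on both duplicate plates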
HEK293 MPD ctr 2-2: second counter-screen for TRPC6 modulators: effect in parental HEK293 cells; shares compounds with TRPC6 inhibitor; membrane potential dye fluorescence; after compound, maximal acetylcholine stimulation; inhibition, % at 10 µM; actives 14% (n = 2,400); AID 488926;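 active = membrane potential signal drops by more than 5 SD from the mean control signal, in both duplicate plates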;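 note: plate controls were acetylcholine ECmax control wells for no effect and buffer only wells for full effect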
TRPC4/MOR mod: tests whether TRPC6 modulators also affect mouse TRPC4. HEK293 TRPC4/mu-opioid, membrane potential fluorescence. actives 69% (n = 2,400). shares compounds with TRPC6 inhibitor. percent change from control (negative = decrease, positive = increase), % at 10 µM;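 active = membrane potential signal moved up or down beyond 5 SD of buffer control wells, in both duplicate plates, actives on both sides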;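 note: plate controls were assay buffer wells for no effect and DAMGO maximal-effect wells for full effect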
TRPC4 ctr inh 2: second selectivity test of TRPC6 modulators against mouse TRPC4 | actives 55% (n = 2,400) | shares compounds with TRPC6 inhibitor | HEK293 TRPC4/mu-opioid, membrane potential dye fluorescence; stimulated with maximal-effect DAMGO | AID 488928 | inhibition, % at 10 µM;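 active = drop in membrane potential signal beyond 5 SD of the control wells in both duplicate plates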;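 note: TRPC4 counter screen for TRPC6 hits run under conditions tuned for TRPC6 not TRPC4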
TRPC6 inh conf: confirmation of mouse TRPC6 inhibitors; actives 43% (n = 3,300); inhibition, % at 10 µM; HEK293-TRPC6, membrane potential dye, ACh-evoked depolarization; shares compounds with TRPC6 inhibitor;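 active = fluorescence ratio falls more than 5 SD below the full-stimulation control mean, in both duplicate runs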;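 note: integrated fluorescence ratio of peak minus minimum over baseline after agonist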
TRPC6 act conf: confirmation of mouse TRPC6 activators; activation, % at 10 µM; HEK293-TRPC6 membrane potential dye fluorescence, FDSS; shares compounds with TRPC6 inhibitor; AID 488961; actives 11% (n = 2,800);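 active = ratio signal rise beyond 5 SD above unstimulated control wells' mean, seen in both duplicate runs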;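 note: plate controls were buffer EC0 wells for no effect and acetylcholine ECmax response for full effect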
Starred values were filed as active, the others as inactive; i = inactive; · = no result shown; + = active, no number.

SMILES	TRPC4 potent	TRPC6 inhibitor	TRPC6 activator	TRPC4 block	TRPC4 act	HEK293 MPD ctr-2	HEK293 MPD ctr 2-2	TRPC4/MOR mod	TRPC4 ctr inh 2	TRPC6 inh conf	TRPC6 act conf	others
COc1ccc2nc(C)cc(Nc3ccc(C(=O)O)cc3)c2c1	i	i	i	i	i	·	·	·	·	·	·
CC(=O)N1CCN(c2ccc(NCc3ccccc3)cc2)CC1	i	i	i	i	i	·	·	·	·	·	·
Cc1ccc(-c2nnc(SCC(=O)N/N=C/c3ccc(C)s3)n2-c2ccc(C)cc2)cc1	i	i	i	i	i	·	·	·	·	·	·
CC(=O)Cn1ncc(N2CCOCC2)c(Cl)c1=O	i	i	i	i	i	·	·	·	·	·	·
N#Cc1cc2c(=O)n3ccccc3nc2n(CCCN2CCOCC2)c1=O	i	-12.2*	i	i	i	-285.0%*	85.0%*	-48.0%*	49.0%*	55.5%*	i
CC1CCN(C2=C(NS(=O)(=O)c3ccccc3)C(=O)c3ccccc3C2=O)CC1	i	-7.69*	i	i	i	i	i	-27.0%*	82.0%*	i	i
CCCS(=O)(=O)N1CCc2ccc(NC(=O)C3CCCO3)cc2C1 (stereo not given)	i	i	i	i	i	·	·	·	·	·	·
CC(=O)N1c2ccc(S(=O)(=O)N3CCCC(C(=O)Nc4ccc(F)cc4)C3)cc2CC1C (stereo not given)	i	-5.11*	i	i	i	i	i	i	i	i	i
CC(=O)Nc1ccc(NC(=O)C2CCCN(S(=O)(=O)c3ccc(-n4cnnn4)cc3)C2)cc1 (stereo not given)	i	-6.61*	i	i	i	·	·	·	·	i	i	TRPC4 spec 2=i;TRPC4 spec=i;HEK293 MPD ctr 2-1=i;HEK293 MPD ctr-1=i
CC(C)N(Cc1nc(-c2ccc3c(c2)OCO3)no1)Cc1nccn1C	i	i	i	i	i	·	·	·	·	·	·
O=C(Nc1ccccc1N1CCCCC1)c1ccc(Cl)c([N+](=O)[O-])c1	i	i	i	i	i	·	·	·	·	·	·
COc1cc(NC(=O)c2cc([N+](=O)[O-])ccc2NC(=O)CN2CCN(c3ccccn3)CC2)cc(OC)c1	10*	-5.93*	i	i	i	i	i	i	40.5%*	i	i
CN1CCN(c2ccccc2NC(=O)c2cc3ccccc3o2)CC1	i	-12.8*	i	i	i	·	·	·	·	71.9%*	i	TRPC4 spec 2=25.0%*;TRPC4 spec=-21.8%*;HEK293 MPD ctr 2-1=i;HEK293 MPD ctr-1=-212.0%*
COc1ccc(-n2nc3c(c2NC(=O)C(C)Oc2ccccc2)CS(=O)(=O)C3)cc1 (stereo not given)	i	i	i	i	i	·	·	·	·	·	·
O=C(c1ccc(C(F)(F)F)cc1)N1CCC(=O)N(C(COCc2ccccc2)Cc2ccccc2)CC1 (stereo not given)	i	i	i	i	i	·	·	·	·	·	·
CCCC(=O)NC(c1ccc2c(c1)OCO2)c1cc(Cl)c2cccnc2c1O (stereo not given)	i	-5.76*	i	i	i	118.0%*	i	i	i	i	i
CCN(CC)c1ccc(S(=O)(=O)N2CCCCC2)cc1NC(=O)C1CCC1	i	-5.52*	12.2*	i	i	i	i	21.5%*	30.0%*	76.0%*	95.5%*
CC[N+](C)(CC)CCOC(=O)C(O)(c1ccccc1)C1CCCCC1 (stereo not given)	i	-8.93*	i	i	i	·	·	·	·	83.0%*	i	TRPC4 spec 2=i;TRPC4 spec=i;HEK293 MPD ctr 2-1=-33.0%*;HEK293 MPD ctr-1=i
C=CCNC(=O)COC(=O)C1CCN(S(=O)(=O)c2ccc3c(c2)OCCO3)CC1	i	i	i	i	i	·	·	·	·	·	·
Cc1cccc(OCCSc2nc3ccccc3n2CCC(=O)O)c1	i	i	i	i	i	·	·	·	·	·	·
CCN(CC)c1ccc(C=C2C(=O)OC3(CCCCC3)OC2=O)cc1	i	i	58.8*	i	i	723.5%*	i	161.5%*	i	i	188.0%*
O=S(=O)(NCc1ccccc1)NCc1ccc(Cl)cc1Cl	i	i	i	i	i	·	·	·	·	·	·
CC1CCN(c2nc(N3CCCCC3)nc(N3CCCCC3)n2)CC1	i	i	i	i	i	·	·	·	·	·	·
O=C1/C(=C/c2ccccc2)SC(=S)N1N1C(=O)C2CC2C1=O (stereo not given)	i	-8.75*	i	i	i	·	·	·	·	i	i	TRPC4 spec 2=i;TRPC4 spec=i;HEK293 MPD ctr 2-1=i;HEK293 MPD ctr-1=i
Cc1nc2cc(NCc3ccc(Cl)cc3)ccc2n1C	i	-7.07*	i	i	i	·	·	·	·	60.0%*	i	TRPC4 spec 2=51.0%*;TRPC4 spec=-14.7%*;HEK293 MPD ctr 2-1=i;HEK293 MPD ctr-1=-300.0%*
SMILES	TRPC4 potent	TRPC6 inhibitor	TRPC6 activator	TRPC4 block	TRPC4 act	HEK293 MPD ctr-2	HEK293 MPD ctr 2-2	TRPC4/MOR mod	TRPC4 ctr inh 2	TRPC6 inh conf	TRPC6 act conf	others
COc1ccc(N2C(=O)CSC23C(=O)N2CCCc4cccc3c42)cc1 (stereo not given)	i	-13.5*	i	i	i	·	·	·	·	80.7%*	i	TRPC4 spec 2=i;TRPC4 spec=i;HEK293 MPD ctr 2-1=-29.0%*;HEK293 MPD ctr-1=i
Cc1cc(C(=O)NC2CCCN(Cc3ccc(Cl)cc3)C2)c(C)o1 (stereo not given)	i	i	i	i	i	·	·	·	·	·	·
O=C(C[n+]1ccccc1)c1ccc(-c2ccccc2)cc1	i	i	i	i	i	·	·	·	·	·	·
CCCCOc1ccc(S(=O)(=O)N2CCCCCC2)cc1	i	-5.63*	i	i	i	i	i	i	i	46.0%*	i
Cc1cc(=O)[nH]c(N2CCN(C(=O)c3ccco3)CC2)n1	i	i	i	i	i	·	·	·	·	·	·
CN(Cc1ccc(Cl)c(Cl)c1)C(=O)CN1C(=O)NC2(CCCC2)C1=O	i	i	i	i	i	·	·	·	·	·	·

Screening results as filed in PubChem BioAssay.
